Assay [1] addresses T1, Phenylalanine-4-hydroxylase (Rattus norvegicus, UniProt P04176).
T1 sequence (P04176 whole entry): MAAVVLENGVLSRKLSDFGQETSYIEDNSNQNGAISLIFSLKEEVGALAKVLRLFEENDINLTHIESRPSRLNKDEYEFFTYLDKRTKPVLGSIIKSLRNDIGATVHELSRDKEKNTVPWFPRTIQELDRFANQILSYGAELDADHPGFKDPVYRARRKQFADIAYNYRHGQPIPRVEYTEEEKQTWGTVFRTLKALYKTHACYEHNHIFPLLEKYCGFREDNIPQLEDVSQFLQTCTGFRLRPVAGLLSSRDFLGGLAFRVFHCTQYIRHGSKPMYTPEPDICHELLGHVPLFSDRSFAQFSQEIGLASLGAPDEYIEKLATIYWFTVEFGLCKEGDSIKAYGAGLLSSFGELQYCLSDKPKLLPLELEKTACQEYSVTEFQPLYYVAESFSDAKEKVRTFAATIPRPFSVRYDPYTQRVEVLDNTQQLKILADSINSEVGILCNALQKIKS
Put plainly: Tested for competitive binding inhibition against phenylalanine hydroxylase in rat liver. The method, boiled down:
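Initial rate of tyrosine formation followed at 25 °C as the rise in absorbance at 275 nm. The cofactor was 6-MePH₄ at 12.5–50 μM.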

Assay [2] in a line: Michaelis-Menten constant was determined for the compound.

Structures are written as SMILES.

This is an account of results in ChEMBL document CHEMBL1122364, “Preparation of 2-amino-4(3H)-oxopyrimido[5,4-b] [1,4]thiazines (5-thiapterins) and their evaluation as cofactors for phenylalanine hydroxylase” (J Med Chem, 1983).

As a reminder, the Ki is the equilibrium dissociation constant of an inhibitor or competing ligand from its target. A lower Ki goes with higher affinity. For orientation: Km means the substrate concentration at which the rate is half of its maximum.

`Nc1nc(N)c(Sc2ccccc2)c(O)n1`: the Ki in assay [1] worked out at 4.7 µM.
The same measure, in the same setting: then `Nc1nc(O)c2c(n1)NCC(c1ccccc1)[S+]2[O-]` (stereo unspecified), with 7 µM; and `Nc1nc2c(c(=O)[nH]1)SC(c1ccccc1)CN2` (stereo unspecified), with 0.2 µM; and `CC1CNc2nc(N)nc(O)c2[S+]1[O-]` (stereo unspecified), with 125 µM.
In the case of `Nc1nc(O)c2c(n1)SCC(c1ccccc1)N2` (stereo unspecified), the affinity in assay [1], expressed as Ki, was 500 µM.
Turning to `CC1CNc2nc(N)[nH]c(=O)c2S1` (stereo unspecified), the Ki in assay [1] is 36 µM.
`Nc1nc(O)c2c(n1)NCC(c1ccccc1)N2` (stereo unspecified): the Km in assay [2] worked out at 3 µM.
Consider `Nc1nc(O)c2c(n1)NCC[S+]2[O-]` (stereo unspecified), for which, in assay [1], the affinity corresponds to a Ki of 400 µM.
Consider `Nc1nc(O)c2c(n1)NCCN2`, for which, in assay [2], the Km came to 130 µM.
Same read-out and setting: to `CC1CNc2nc(N)[nH]c(=O)c2N1` (stereo unspecified) belongs 40 µM.
In assay [1], `Nc1nc(O)c2c(n1)NCCS2` registered a Ki of 85 µM. This lies in the double-digit micromolar range.
